The source made the active and inactive calls. No cut-off for these calls is given here.
Experiments:
Oryctolagus cuniculus [1] = experiment: Narcotic antagonist activity in iv dosed rabbit assessed as inhibition of morphine-induced respiratory depression; type: functional
Method in brief: (§1)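 Rabbits given test compound iv; read-out is antagonism of morphine-induced respiratory depression; expressed as AD50 in mg/kg or as % antagonism at a fixed dose.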

Rhesus monkey [2] = experiment: Narcotic antagonist activity in morphine-dependent rhesus monkey assessed as mild to moderate abstinence at 3 to 12 mg/kg; type: functional, organism-based; details: Macaca mulatta
Method in brief: (§2)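 Compound given to nonwithdrawn morphine-dependent monkeys; scored as precipitation of abstinence syndrome, with severity graded from mild to severe over the stated dose range.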

Rhesus monkey [3] = experiment: Suppression of abstinence syndrome in morphine-dependent rhesus monkey at 6 mg/kg; type: functional, organism-based; design: dose 6 mg/kg; details: Macaca mulatta
Mus musculus [4] = experiment: Analgesic activity in sc dosed mouse by hot-plate method; type: functional; details: Mus musculus, sc; read-out: ED50
Mus musculus [5] = experiment: Analgesic activity in sc dosed mouse assessed as inhibition of AcOH-induced writhing; type: functional; details: Mus musculus, sc; read-out: ED50
[6] = Acute toxicity in sc dosed mouse; type: organism-based; details: in vivo
Mus musculus [7] = experiment: Analgesic activity in sc dosed mouse assessed as time duration of activity by hot-plate method; type: functional
Rhesus monkey [8] = experiment: Narcotic antagonist activity in morphine-dependent rhesus monkey assessed as mild to severe abstinence at 2 mg/kg; type: functional, organism-based; design: dose 2 mg/kg; details: Macaca mulatta; method in brief: as §2
Rhesus monkey [9] = experiment: Suppression of abstinence syndrome in morphine-dependent rhesus monkey up to 16 mg/kg; type: functional, organism-based; design: dose 16 mg/kg; details: Macaca mulatta
Rhesus monkey [10] = experiment: Suppression of abstinence syndrome in morphine-dependent rhesus monkey up to 6 mg/kg; type: functional, organism-based; design: dose 6 mg/kg; details: Macaca mulatta
Oryctolagus cuniculus [11] = experiment: Narcotic antagonist activity in rabbit assessed as inhibition of morphine-induced respiratory depression up to 1 mg/kg, iv; type: functional, organism-based; design: dose 1 mg/kg; method in brief: as §1
Rhesus monkey [12] = experiment: Suppression of abstinence syndrome in morphine-dependent rhesus monkey at 1 mg/kg; type: functional, organism-based; design: dose 1 mg/kg; details: Macaca mulatta
Rhesus monkey [13] = experiment: Narcotic antagonist activity in morphine-dependent rhesus monkey assessed as mild to severe abstinence at 2 to 8 mg/kg; type: functional, organism-based; details: Macaca mulatta; method in brief: as §2
Rhesus monkey [14] = experiment: Suppression of abstinence syndrome in morphine-dependent rhesus monkey up to 8 mg/kg; type: functional, organism-based; design: dose 8 mg/kg; details: Macaca mulatta
Rhesus monkey [15] = experiment: Narcotic antagonist activity in morphine-dependent rhesus monkey assessed as mild to severe abstinence at 1 to 8 mg/kg; type: functional, organism-based; details: Macaca mulatta; method in brief: as §2
Rhesus monkey [16] = experiment: Narcotic antagonist activity in morphine-dependent rhesus monkey assessed as precipitation of abstinence up to 8 mg/kg; type: functional, organism-based; design: dose 8 mg/kg; details: Macaca mulatta; method in brief: as §2
Rhesus monkey [17] = experiment: Suppression of abstinence syndrome in morphine-dependent rhesus monkey at 8 mg/kg; type: functional, organism-based; design: dose 8 mg/kg; details: Macaca mulatta
Oryctolagus cuniculus [18] = experiment: Narcotic antagonist activity in rabbit assessed as inhibition of morphine-induced respiratory depression at 5 mg/kg, iv; type: functional; method in brief: as §1
Mus musculus [19] = experiment: Analgesic activity in mouse by hot-plate method up to 100 mg/kg, sc; type: functional, organism-based; design: dose 100 mg/kg
Rhesus monkey [20] = experiment: Suppression of abstinence syndrome in morphine-dependent rhesus monkey at 5 mg/kg; type: functional, organism-based; design: dose 5 mg/kg; details: Macaca mulatta
Mus musculus [21] = experiment: Analgesic activity in mouse assessed as inhibition of AcOH-induced writhing up to 22.5 mg/kg, sc; type: functional, organism-based; design: dose 22.5 mg/kg
Rhesus monkey [22] = experiment: Narcotic antagonist activity in morphine-dependent rhesus monkey assessed as mild to severe abstinence at 2.5 to 20 mg/kg; type: functional, organism-based; details: Macaca mulatta; method in brief: as §2
Rhesus monkey [23] = experiment: Suppression of abstinence syndrome in morphine-dependent rhesus monkey at 1.5 mg/kg; type: functional, organism-based; design: dose 1.5 mg/kg; details: Macaca mulatta
Rhesus monkey [24] = experiment: Narcotic antagonist activity in morphine-dependent rhesus monkey assessed as moderate to severe abstinence at 1.5 to 12 mg/kg; type: functional, organism-based; details: Macaca mulatta; method in brief: as §2

Compound | AD50 (Oryctolagus cuniculus [1]) [mg/kg] | ED50 (Mus musculus [4]) [mg/kg] | ED50 (Mus musculus [5]) [mg/kg] | LD50 [6] [mg/kg] | Time (Mus musculus [7]) [min] | also measured
CN1C[C@]2(c3cccc(O)c3)CCC[C@H]1C2 | 4.1 | 3.6 | 3.7 | 90.7 | 140 | Activity (Rhesus monkey [2]): Active; Activity (Rhesus monkey [3]): inactive
COc1cccc(C23CCCC(C2)N(CCCC(=O)c2ccc(F)cc2)C3)c1.Cl (racemic) | – | 4.2 | 3 | > 225 | – | Activity (Rhesus monkey [8]): inactive; Activity (Rhesus monkey [9]): inactive
CC1N(CCc2ccccc2)C2CCCC1(c1cccc(O)c1)C2.Cl (racemic) | – | 0.3 | 0.61 | 27.6 | – | Activity (Rhesus monkey [10]): inactive; inhibition (Oryctolagus cuniculus [11]): inactive
CC1N(C)C2CCCC1(c1cccc(O)c1)C2 (racemic; 8) | – | – | – | – | – | Activity (Rhesus monkey [12]): inactive; Activity (Rhesus monkey [13]): Active
CC1N(CC2CC2)C2CCCC1(c1cccc(O)c1)C2.Cl (racemic) | 0.1 | 5.8 | 2.2 | 59.8 | – | Activity (Rhesus monkey [14]): inactive
CC(=O)Oc1cccc(C23CCCC(C2)N(C)C3C)c1 (single isomer, unassigned; (+)) | – | – | – | – | – | Activity (Rhesus monkey [12]): inactive; Activity (Rhesus monkey [15]): Active
CN1CC2(c3cccc(O)c3)CCCC1C2 (racemic) | 3.1 | 14.3 | 12.3 | 133 | 137 | Activity (Rhesus monkey [16]): inactive; Activity (Rhesus monkey [17]): inactive
Br.C[C@@H]1N(C)[C@@H]2CCC[C@@]1(c1cccc(O)c1)C2 | – | – | – | 82.7 | – | inhibition in vivo at 5 mg/kg (Oryctolagus cuniculus [18]): 48%; Activity (Mus musculus [19]): inactive; Activity (Rhesus monkey [20]): inactive; Activity (Mus musculus [21]): inactive; Activity (Rhesus monkey [22]): Active
Br.C[C@H]1N(C)[C@H]2CCC[C@]1(c1cccc(O)c1)C2 | – | 2.9 | 1.2 | 123 | 148.6 | inhibition in vivo at 5 mg/kg (Oryctolagus cuniculus [18]): 42%; Activity (Rhesus monkey [23]): inactive; Activity (Rhesus monkey [24]): Active
